Bounds are passed on as bounds.

From article PMC7885995 (Oncogene, 2020) come the findings set out here.

One data set concerns GBM PDX lines. Description: BAPTA calcium chelation before MED2. The data set is classed as cell-based, human. The note with it: BAPTA pretreatment, low concentrations, 5-hour CTL2/MED2; X1441, JX39, JX59. The essentials: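 Cells were pretreated with BAPTA-AM and then exposed to CTL2 or MED2 for 5 h, at 2.5 μM for X1441 and 5 μM for JX39 and JX59, with relative viability as read-out. For SYTOX, cells were pretreated with 50μM BAPTA and given peptide for 1.5 h. Percent SYTOX-positive cells was scored on the Xcyto10 image cytometer at 4X. Analysis used two-way ANOVA with Tukey's test.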

For data set [1], the system named is XD456 (proneural GBM PDX). The experiment in a line: Cell viability. The data set is classed as cell-based, human. The note with it: XD456, 2.5μM MED2, 72 h, n=4. The essentials:
(§1)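 1 × 10^4 Trypan blue-counted live cells were plated in 90 μL medium in 4 replicates; PDX cells were kept in neurosphere medium and NHAs in standard medium. Peptide (PBS-reconstituted, added as 10X in medium) went on 2 h after plating. CellTiter-Glo ATP luminescence was read at 72 h. MED2 RLU was normalized to CTL2 (5 μM for 1–5 μM; 10 μM for 10 μM). GI50 was interpolated from a standard curve.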

Data set [2] relates to X1441 (proneural GBM PDX). The experiment in a line: Cell viability. The following applies: X1441, 2.5μM MED2, 72 h, n=4. The data set is classed as cell-based, human. The essentials:
as §1

The next data set deals with JX12 (classical GBM PDX). Description: Cell viability. The note with it: JX12, 5μM MED2, normalized to 5μM CTL2, 72 h, n=4. Format: cell-based, human. The essentials: as §1
The subject of the next data set is JX14 (classical GBM PDX). Description: Cell viability. The data set is classed as cell-based, human. The note with it: JX14, 10μM MED2, normalized to 10μM CTL2, 72 h, n=4. The essentials: as §1
A further data set relates to JX39 (classical GBM PDX). The experiment in a line: Cell viability. Format: cell-based, human. The following applies: JX39, 5μM MED2, normalized to 5μM CTL2, 72 h, n=4. The essentials: as §1
Data set [3] deals with JX22 (mesenchymal GBM PDX). The experiment in a line: Cell viability. The data set is classed as cell-based, human. The note with it: JX22, 10μM MED2, normalized to 10μM CTL2, 72 h, n=4. The essentials:
as §1

Data set [4] deals with JX59 (mesenchymal GBM PDX). Description: Cell viability. The following applies: JX59, 10μM MED2, normalized to 10μM CTL2, 72 h, n=4. Format: cell-based, human. The essentials: as §1
Data set [5] has as its system normal human astrocytes (NHAs). Description: Cell viability. The data set is classed as cell-based. The note with it: CellTiter-Glo, 72 h. The essentials: as §1
On the technique in general: In ATP-based viability assays light output follows the ATP content of the culture.

Data set [6] deals with GBM PDX lines (proneural, classical, mesenchymal subtypes). Description: Cell viability, statements for groups of GBM PDX lines. Format: cell-based, human. The following applies: multiple PDX subtypes, 5μM CTL2/MED2, 9 hours, p>0.05.
Data set [7] relates to caspase 3/7 activation in GBM cells. Description: Caspase 3/7 activation. The data set is classed as cell-based, human. The essentials: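 Cells pretreated with 1–200μM QVD-OPh or 100μM Z-VAD-FMK received MED2 or CTL2. They were lifted with their media and stained for 30 min at RT with CellEvent green caspase 3/7 dye, Annexin-V AlexaFluor 647 and SYTOX orange in Annexin-V binding buffer. Imaging was on Xcyto10 at 4X with channel compensation. Read-out was mean caspase fluorescence per cell relative to CTL2 (n>5000 cells).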

The subject of a further data set is XD456. The experiment in a line: Time-lapse imaging and SYTOX uptake. The data set is classed as cell-based, human. The following applies: XD456, 3μM, time-lapse imaging. The method in brief: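 XD456 cells were given 3μM MED2 and tracked by time-lapse still frames at 10X. For membrane permeabilization, cells received 5μM CTL2 or MED2 and were imaged every 5 min for 125 min at 20X. Imaging was on CellInsight CX7 in a heated CO2 chamber using Hoechst and SYTOX orange channels. Mean SYTOX intensity per cell was scored from n>400 cells.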

Data set [8] deals with intracellular calcium in XD456. The experiment in a line: Fluo-4 calcium imaging. The data set is classed as cell-based, human. The note with it: XD456, 3μM, serial imaging over two hours. The method in brief: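 1 × 10^5 XD456 cells were attached in 24-well plates and loaded at 37C for 1.5 h in 1X Fluo-4 direct calcium assay buffer with 5mM probenecid. SYTOX and then 3μM CTL2 or MED2 were added. Serial live images, including one taken before peptide, were acquired at 10X on an EVOS FL using GFP and RFP channels.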

In the next data set the test system is PARP1 cleavage in XD456. The experiment in a line: PARP1 cleavage immunoblot. The data set is classed as cell-based, human. The note with it: XD456, 3μM MED2, 5 and 24 hours.
Another data set relates to athymic nude mice. Description: In vivo MED2-CY7 biodistribution, tumor-naïve mice. Also on record: species or system mouse. The following applies: 3 hours.
The subject of data set [9] is X1016 PDX implanted into the brain of athymic nude mice. The experiment in a line: In vivo MED2-CY7 accumulation in orthotopic GBM PDX. Further details: species or system mouse. The note with it: tail-vein, 3 hours, Pearl / Odyssey CLx imaging. The method in brief: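 6-week-old female athymic nude mice were stereotactically implanted with 5 × 10^5 X1016 cells into the caudate putamen 1 week before dosing. They were sorted by bioluminescence for similar tumor burden and randomized, unblinded, to two doses of Cy7-labeled peptide. Peptide in 100 μL saline went by tail vein, with sacrifice at 3 h. Brains were formalin-fixed, cut into 5 mm coronal slices and imaged on Pearl. Paraffin sections were H&E-stained or imaged on Odyssey CLx at […].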

As for `CC(=O)OCOC(=O)CN(CC(=O)OCOC(C)=O)c1ccccc1OCCOc1ccccc1N(CC(=O)OCOC(C)=O)CC(=O)OCOC(C)=O` [BAPTA, BAPTA-AM], in the data set with GBM PDX lines, the “protection against MED2 cytotoxicity” value was “no protective effects”.
With `CC(C)C[C@H](NC(=O)[C@H](CCCCN)NC(=O)[C@H](Cc1ccccc1)NC(=O)[C@H](CO)NC(=O)[C@H](CCCCN)NC(=O)[C@H](CCCCN)NC(=O)[C@H](Cc1ccccc1)NC(=O)[C@H](CO)NC(=O)[C@H](Cc1ccccc1)NC(=O)[C@H](CCCNC(=N)N)NC(=O)[C@H](CCCCN)NC(=O)[C@H](CCCCN)NC(=O)[C@H](CCCCN)NC(=O)[C@H](CCCCN)NC(=O)[C@H](CCCCN)NC(=O)[C@@H](N)CSC1CC(=O)N(CCC(=O)N[C@@H](Cc2ccc(O)cc2)C(=O)NCC(=O)N[C@@H](CCCNC(=N)N)C(=O)N[C@@H](CCCCN)C(=O)N[C@@H](CCCCN)C(=O)N[C@@H](CCCNC(=N)N)C(=O)N[C@@H](CCCNC(=N)N)C(=O)N[C@@H](CCC(N)=O)C(=O)N[C@@H](CCCNC(=N)N)C(=O)N[C@@H](CCCNC(=N)N)C(=O)N[C@@H](CCCNC(=N)N)C(N)=O)C1=O)C(=O)N[C@@H](CO)C(=O)NCC(=O)N[C@@H](Cc1ccccc1)C(=O)N[C@@H](CO)C(=O)N[C@@H](Cc1ccccc1)C(=O)N[C@@H](CCCCN)C(=O)N[C@@H](CCCCN)C(=O)N[C@@H](CC(N)=O)C(=O)N[C@@H](CCCCN)C(=O)N[C@@H](CCCCN)C(N)=O` (some centres unmarked) [MED2], the reduction in viability (in [1]; in data set [2]; in the data set with JX12 (classical GBM PDX); in the data set with JX14 (classical GBM PDX); with JX39 (classical GBM PDX); in [3]) was > 50% each time. In data set [4], the reduction in viability is given as > 50%. Further, in [5] (5μM and 10μM), the “change in NHA viability” value is on record as “increases in viability”. Moreover, the “toxicity in NHAs” value in [5] (10μM) was “no toxicity”. Moreover, in data set [6], the “inhibition of viability in adherent vs suspension cells” value is recorded as “equally effective”. Further, the “caspase 3/7 activation compared with CTL2” value in data set [7] (MED2 treatment, P<0.001, n>5000) is reported as “increased caspase 3/7 activation”. Also, the “onset of morphological effects and signs of cellular injury” value with XD456 is recorded as ≤ 1 hour. The “Fluo-4 intensity (intracellular calcium)” value in [8] is recorded as “increased within minutes”. The PARP1 cleavage pattern result with PARP1 cleavage in XD456 was “loss of both 122kD and 89kD bands with the formation of an approximately 72 kD band”.
`CC(C)[C@H](NC(=O)c1ccc2ccccc2n1)C(=O)N[C@@H](CC(=O)O)C(=O)COc1c(F)cccc1F` [QVD-OPh, reference compound]: the “reduction in MED2-induced caspase 3/7 activation” value in [7] (doubled QVD-OPh (200μM), n>5000) was 50%.
On to “KKKKKRFSFKKSFKLSGFSFKKNKK-LC- K(Lumiprobe CY7) [MED2-CY7]”, for which the “organs with greatest fluorescence intensity per mg tissue” value in the data set with athymic nude mice (5 or 10 nanomoles, tail-vein, LI-COR Pearl, n=3 per dose group) is “kidney, liver, small and large intestines”. Besides, the brain partitioning result with athymic nude mice (5 or 10 nanomoles, tail-vein, n=3 per dose group) is “only a small percentage of total peptide reaching the brain”. The “increase in brain (periventricular) fluorescence per mg tissue, 10nmol vs 5nmol” value in the data set with athymic nude mice (tail-vein injection, tumor-naïve nude mice, Pearl imaging, n=3, p=0.026) is “greater than threefold”. In addition, the “fluorescence in tumor-burdened regions of the brain compared to normal brain” value in data set [9] is given as “substantial increases”.
